Source: publication PMC3016154 (Journal of biomolecular screening, 2010)

Experiments:
EAAT2 protein expression = conditions: mice, intraperitoneal injection; cited from earlier work
EAAT2 = conditions: cited from earlier work
[1] = tested on: EAAT2 protein expression (human EAAT2 transcripts with the 1091-nucleotides 5′ UTR); assay: Cell-based ELISA for EAAT2 protein expression in PA-EAAT2 cells; conditions: retinoic acid 1.5 μg/mL, 384-well format, vs DMSO
Outline: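 PA-EAAT2 cells at 8000/well, grown 36 h in 2% FBS DMEM with geneticin, then switched to serum-free DMEM/geneticin and exposed 72 h (0.20% DMSO final). Fixed 2 h in 4% formaldehyde; peroxide quench, milk block; rabbit anti-EAAT2 1:2000 overnight at 4°C, HRP anti-rabbit 1:6000 for 2 h; chemiluminescence read at 40 min. % activation vs DMSO wells; EC50 from 12-point 3-fold series, […], quadruplicate.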

CO/N=C(\C(=O)N[C@@H]1C(=O)N2C(C(=O)O)=C(CSc3nc(=O)c(=O)[nH]n3C)CS[C@H]12)c1csc(N)n1 [ceftriaxone, Ceftriaxone]
induction of EAAT2 protein expression or glutamate uptake activity (EAAT2 protein expression): only slightly induces

C[C@]12C[C@H](O)[C@H]3[C@@H](CCC4=CC(=O)CC[C@@]43C)[C@@H]1CC[C@@H]2C(=O)CO [corticosterone]
translational activator of EAAT2 (EAAT2): translational activator of EAAT2

CC1=C(/C=C/C(C)=C/C=C/C(C)=C/C(=O)O)C(C)(C)CCC1 [retinoic acid]
PA-EAAT2 cell signal increase [1]: 2- to 3.5 fold
